# Test system: Fibroblast
# Experiment: Multiplex assay against human fibroblast
# Format: toxicity, cell-based
# How it was run: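 Live cells were stained at seeding with Hoechst33342, BioTracker Green Microtubule Cytoskeleton Dye, MitoTracker Red and Annexin V Alexa Fluor 680. Following compound addition, they were imaged on a CQ1 microscope at 37°C and 5% CO2 and gated by CellPathfinder machine learning into Hoechst high-intensity objects or normal cells, with normal cells split into healthy, pyknosed or fragmented nuclei and pyknosed cells into mitotic or apoptotic. Tubulin, mitochondrial-mass and membrane-permeability phenotypes are per cents of healthy-nucleus cells.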
# [1] = 12 h, 1 µM, compound concentration 1 uM, replicate 1
# [2] = 12 h, 1 µM, compound concentration 1 uM, replicate 2
# [3] = 12 h, 10 µM, compound concentration 10 uM, replicate 1
# [4] = 12 h, 10 µM, compound concentration 10 uM, replicate 2
# [5] = 24 h, 1 µM, compound concentration 1 uM, replicate 1
# [6] = 24 h, 1 µM, compound concentration 1 uM, replicate 2
# [7] = 24 h, 10 µM, compound concentration 10 uM, replicate 1
# [8] = 24 h, 10 µM, compound concentration 10 uM, replicate 2
# [9] = 48 h, 1 µM, compound concentration 1 uM, replicate 1
# [10] = 48 h, 1 µM, compound concentration 1 uM, replicate 2
# [11] = 48 h, 10 µM, compound concentration 10 uM, replicate 1
# [12] = 48 h, 10 µM, compound concentration 10 uM, replicate 2
structure (smiles),measurement,setting,value
C=CC(=O)Nc1cccc(C(=O)Nc2ccc(Nc3cc(-c4[nH]c(SC)nc4C)ccn3)cc2)c1,Population Apoptotic (%),[1],69%
same,Population Fragmented Nuclei (%),[1],23%
same,Population Healthy Nuclei (%),[1],43%
same,Population Hoechst High Intensity Objects (%),[1],11%
same,Population Membrane Permeable-Phenotype (%),[1],28%
same,Population Mitochondria Different-Phenotype (%),[1],8%
same,Population Mitotic Cells (%),[1],30%
same,Population Normal (%),[1],88%
same,Population Pyknosed Nuclei (%),[1],33%
same,Population Tubulin-Different-Phenotype (%),[1],36%
same,Total Cell Count,[1],131
same,Population Apoptotic (%),[2],0%
same,Population Fragmented Nuclei (%),[2],2%
same,Population Healthy Nuclei (%),[2],94%
same,Population Hoechst High Intensity Objects (%),[2],14%
same,Population Membrane Permeable-Phenotype (%),[2],0%
same,Population Mitochondria Different-Phenotype (%),[2],7%
same,Population Mitotic Cells (%),[2],100%
same,Population Normal (%),[2],85%
same,Population Pyknosed Nuclei (%),[2],2%
same,Population Tubulin-Different-Phenotype (%),[2],23%
same,Total Cell Count,[2],112
same,Population Apoptotic (%),[3],50%
same,Population Fragmented Nuclei (%),[3],27%
same,Population Healthy Nuclei (%),[3],50%
same,Population Hoechst High Intensity Objects (%),[3],19%
same,Population Membrane Permeable-Phenotype (%),[3],18%
same,Population Mitochondria Different-Phenotype (%),[3],13%
same,Population Mitotic Cells (%),[3],50%
same,Population Normal (%),[3],80%
same,Population Pyknosed Nuclei (%),[3],22%
same,Population Tubulin-Different-Phenotype (%),[3],29%
same,Total Cell Count,[3],109
same,Population Apoptotic (%),[4],40%
same,Population Fragmented Nuclei (%),[4],6%
same,Population Healthy Nuclei (%),[4],83%
same,Population Hoechst High Intensity Objects (%),[4],18%
same,Population Membrane Permeable-Phenotype (%),[4],7%
same,Population Mitochondria Different-Phenotype (%),[4],12%
same,Population Mitotic Cells (%),[4],60%
same,Population Normal (%),[4],81%
same,Population Pyknosed Nuclei (%),[4],10%
same,Population Tubulin-Different-Phenotype (%),[4],12%
same,Total Cell Count,[4],78
same,Population Apoptotic (%),[5],60%
same,Population Fragmented Nuclei (%),[5],20%
same,Population Healthy Nuclei (%),[5],55%
same,Population Hoechst High Intensity Objects (%),[5],13%
same,Population Membrane Permeable-Phenotype (%),[5],29%
same,Population Mitochondria Different-Phenotype (%),[5],3%
same,Population Mitotic Cells (%),[5],39%
same,Population Normal (%),[5],86%
same,Population Pyknosed Nuclei (%),[5],24%
same,Population Tubulin-Different-Phenotype (%),[5],34%
same,Total Cell Count,[5],134
same,Population Apoptotic (%),[6],37%
same,Population Fragmented Nuclei (%),[6],3%
same,Population Healthy Nuclei (%),[6],87%
same,Population Hoechst High Intensity Objects (%),[6],4%
same,Population Membrane Permeable-Phenotype (%),[6],2%
same,Population Mitochondria Different-Phenotype (%),[6],10%
same,Population Mitotic Cells (%),[6],62%
same,Population Normal (%),[6],95%
same,Population Pyknosed Nuclei (%),[6],8%
same,Population Tubulin-Different-Phenotype (%),[6],25%
same,Total Cell Count,[6],122
same,Population Apoptotic (%),[7],30%
same,Population Fragmented Nuclei (%),[7],32%
same,Population Healthy Nuclei (%),[7],43%
same,Population Hoechst High Intensity Objects (%),[7],13%
same,Population Membrane Permeable-Phenotype (%),[7],20%
same,Population Mitochondria Different-Phenotype (%),[7],4%
same,Population Mitotic Cells (%),[7],69%
same,Population Normal (%),[7],86%
same,Population Pyknosed Nuclei (%),[7],23%
same,Population Tubulin-Different-Phenotype (%),[7],30%
same,Total Cell Count,[7],113
same,Population Apoptotic (%),[8],40%
same,Population Fragmented Nuclei (%),[8],5%
same,Population Healthy Nuclei (%),[8],85%
same,Population Hoechst High Intensity Objects (%),[8],11%
same,Population Membrane Permeable-Phenotype (%),[8],8%
same,Population Mitochondria Different-Phenotype (%),[8],14%
same,Population Mitotic Cells (%),[8],60%
same,Population Normal (%),[8],88%
same,Population Pyknosed Nuclei (%),[8],9%
same,Population Tubulin-Different-Phenotype (%),[8],12%
same,Total Cell Count,[8],95
same,Population Apoptotic (%),[9],62%
same,Population Fragmented Nuclei (%),[9],25%
same,Population Healthy Nuclei (%),[9],50%
same,Population Hoechst High Intensity Objects (%),[9],11%
same,Population Membrane Permeable-Phenotype (%),[9],34%
same,Population Mitochondria Different-Phenotype (%),[9],3%
same,Population Mitotic Cells (%),[9],37%
same,Population Normal (%),[9],88%
same,Population Pyknosed Nuclei (%),[9],23%
same,Population Tubulin-Different-Phenotype (%),[9],25%
same,Total Cell Count,[9],129
same,Population Apoptotic (%),[10],100%
same,Population Fragmented Nuclei (%),[10],36%
same,Population Healthy Nuclei (%),[10],61%
same,Population Hoechst High Intensity Objects (%),[10],17%
same,Population Membrane Permeable-Phenotype (%),[10],28%
same,Population Mitochondria Different-Phenotype (%),[10],2%
same,Population Mitotic Cells (%),[10],0%
same,Population Normal (%),[10],82%
same,Population Pyknosed Nuclei (%),[10],1%
same,Population Tubulin-Different-Phenotype (%),[10],20%
same,Total Cell Count,[10],69
same,Population Apoptotic (%),[11],43%
same,Population Fragmented Nuclei (%),[11],37%
same,Population Healthy Nuclei (%),[11],47%
same,Population Hoechst High Intensity Objects (%),[11],12%
same,Population Membrane Permeable-Phenotype (%),[11],11%
same,Population Mitochondria Different-Phenotype (%),[11],0%
same,Population Mitotic Cells (%),[11],56%
same,Population Normal (%),[11],87%
same,Population Pyknosed Nuclei (%),[11],14%
same,Population Tubulin-Different-Phenotype (%),[11],23%
same,Total Cell Count,[11],123
same,Population Apoptotic (%),[12],100%
same,Population Fragmented Nuclei (%),[12],36%
same,Population Healthy Nuclei (%),[12],57%
same,Population Hoechst High Intensity Objects (%),[12],13%
same,Population Membrane Permeable-Phenotype (%),[12],20%
same,Population Mitochondria Different-Phenotype (%),[12],3%
same,Population Mitotic Cells (%),[12],0%
same,Population Normal (%),[12],86%
same,Population Pyknosed Nuclei (%),[12],5%
same,Population Tubulin-Different-Phenotype (%),[12],27%
same,Total Cell Count,[12],118
CN1CCC[C@@H]1CCO[C@](C)(c1ccccc1)c1ccc(Cl)cc1.O=C(O)/C=C/C(=O)O [CLEMASTINE FUMARATE],Population Apoptotic (%),[1],61%
same,Population Fragmented Nuclei (%),[1],35%
same,Population Healthy Nuclei (%),[1],39%
same,Population Hoechst High Intensity Objects (%),[1],20%
same,Population Membrane Permeable-Phenotype (%),[1],13%
same,Population Mitochondria Different-Phenotype (%),[1],10%
same,Population Mitotic Cells (%),[1],38%
same,Population Normal (%),[1],79%
same,Population Pyknosed Nuclei (%),[1],24%
same,Population Tubulin-Different-Phenotype (%),[1],37%
same,Total Cell Count,[1],92
same,Population Apoptotic (%),[2],50%
same,Population Fragmented Nuclei (%),[2],15%
same,Population Healthy Nuclei (%),[2],76%
same,Population Hoechst High Intensity Objects (%),[2],1%
same,Population Membrane Permeable-Phenotype (%),[2],3%
same,Population Mitochondria Different-Phenotype (%),[2],6%
same,Population Mitotic Cells (%),[2],50%
same,Population Normal (%),[2],98%
same,Population Pyknosed Nuclei (%),[2],7%
same,Population Tubulin-Different-Phenotype (%),[2],3%
same,Total Cell Count,[2],78
same,Population Apoptotic (%),[3],69%
same,Population Fragmented Nuclei (%),[3],26%
same,Population Healthy Nuclei (%),[3],43%
same,Population Hoechst High Intensity Objects (%),[3],10%
same,Population Membrane Permeable-Phenotype (%),[3],11%
same,Population Mitochondria Different-Phenotype (%),[3],49%
same,Population Mitotic Cells (%),[3],30%
same,Population Normal (%),[3],90%
same,Population Pyknosed Nuclei (%),[3],29%
same,Population Tubulin-Different-Phenotype (%),[3],77%
same,Total Cell Count,[3],160
same,Population Apoptotic (%),[4],85%
same,Population Fragmented Nuclei (%),[4],19%
same,Population Healthy Nuclei (%),[4],41%
same,Population Hoechst High Intensity Objects (%),[4],21%
same,Population Membrane Permeable-Phenotype (%),[4],6%
same,Population Mitochondria Different-Phenotype (%),[4],86%
same,Population Mitotic Cells (%),[4],14%
same,Population Normal (%),[4],78%
same,Population Pyknosed Nuclei (%),[4],38%
same,Population Tubulin-Different-Phenotype (%),[4],40%
same,Total Cell Count,[4],46
same,Population Apoptotic (%),[5],63%
same,Population Fragmented Nuclei (%),[5],36%
same,Population Healthy Nuclei (%),[5],50%
same,Population Hoechst High Intensity Objects (%),[5],32%
same,Population Membrane Permeable-Phenotype (%),[5],20%
same,Population Mitochondria Different-Phenotype (%),[5],17%
same,Population Mitotic Cells (%),[5],36%
same,Population Normal (%),[5],67%
same,Population Pyknosed Nuclei (%),[5],13%
same,Population Tubulin-Different-Phenotype (%),[5],60%
same,Total Cell Count,[5],118
same,Population Apoptotic (%),[6],18%
same,Population Fragmented Nuclei (%),[6],14%
same,Population Healthy Nuclei (%),[6],70%
same,Population Hoechst High Intensity Objects (%),[6],0%
same,Population Membrane Permeable-Phenotype (%),[6],5%
same,Population Mitochondria Different-Phenotype (%),[6],13%
same,Population Mitotic Cells (%),[6],81%
same,Population Normal (%),[6],99%
same,Population Pyknosed Nuclei (%),[6],15%
same,Population Tubulin-Different-Phenotype (%),[6],6%
same,Total Cell Count,[6],107
same,Population Apoptotic (%),[7],78%
same,Population Fragmented Nuclei (%),[7],34%
same,Population Healthy Nuclei (%),[7],48%
same,Population Hoechst High Intensity Objects (%),[7],16%
same,Population Membrane Permeable-Phenotype (%),[7],9%
same,Population Mitochondria Different-Phenotype (%),[7],76%
same,Population Mitotic Cells (%),[7],21%
same,Population Normal (%),[7],83%
same,Population Pyknosed Nuclei (%),[7],17%
same,Population Tubulin-Different-Phenotype (%),[7],85%
same,Total Cell Count,[7],190
same,Population Apoptotic (%),[8],76%
same,Population Fragmented Nuclei (%),[8],21%
same,Population Healthy Nuclei (%),[8],36%
same,Population Hoechst High Intensity Objects (%),[8],12%
same,Population Membrane Permeable-Phenotype (%),[8],26%
same,Population Mitochondria Different-Phenotype (%),[8],86%
same,Population Mitotic Cells (%),[8],23%
same,Population Normal (%),[8],87%
same,Population Pyknosed Nuclei (%),[8],41%
same,Population Tubulin-Different-Phenotype (%),[8],26%
same,Total Cell Count,[8],47
same,Population Apoptotic (%),[9],50%
same,Population Fragmented Nuclei (%),[9],46%
same,Population Healthy Nuclei (%),[9],45%
same,Population Hoechst High Intensity Objects (%),[9],27%
same,Population Membrane Permeable-Phenotype (%),[9],24%
same,Population Mitochondria Different-Phenotype (%),[9],2%
same,Population Mitotic Cells (%),[9],50%
same,Population Normal (%),[9],72%
same,Population Pyknosed Nuclei (%),[9],8%
same,Population Tubulin-Different-Phenotype (%),[9],42%
same,Total Cell Count,[9],136
same,Population Apoptotic (%),[10],0%
same,Population Fragmented Nuclei (%),[10],48%
same,Population Healthy Nuclei (%),[10],51%
same,Population Hoechst High Intensity Objects (%),[10],16%
same,Population Membrane Permeable-Phenotype (%),[10],11%
same,Population Mitochondria Different-Phenotype (%),[10],14%
same,Population Mitotic Cells (%),[10],0%
same,Population Normal (%),[10],83%
same,Population Pyknosed Nuclei (%),[10],0%
same,Population Tubulin-Different-Phenotype (%),[10],50%
same,Total Cell Count,[10],97
same,Population Apoptotic (%),[11],78%
same,Population Fragmented Nuclei (%),[11],38%
same,Population Healthy Nuclei (%),[11],45%
same,Population Hoechst High Intensity Objects (%),[11],24%
same,Population Membrane Permeable-Phenotype (%),[11],8%
same,Population Mitochondria Different-Phenotype (%),[11],72%
same,Population Mitotic Cells (%),[11],21%
same,Population Normal (%),[11],75%
same,Population Pyknosed Nuclei (%),[11],15%
same,Population Tubulin-Different-Phenotype (%),[11],83%
same,Total Cell Count,[11],197
same,Population Apoptotic (%),[12],75%
same,Population Fragmented Nuclei (%),[12],47%
same,Population Healthy Nuclei (%),[12],50%
same,Population Membrane Permeable-Phenotype (%),[12],3%
same,Population Mitochondria Different-Phenotype (%),[12],60%
same,Population Mitotic Cells (%),[12],25%
same,Population Pyknosed Nuclei (%),[12],2%
same,Population Tubulin-Different-Phenotype (%),[12],97%
same,Total Cell Count,[12],258

# — ChEMBL document CHEMBL4689842, “EUbOPEN Chemogenomics Library wave 1” (2021)
